Results reported in ChEMBL document CHEMBL4665795, “Synthesis and Evaluation of 4-Hydroxycoumarin Imines as Inhibitors of Class II Myosins” (J Med Chem, 2020).
Active and inactive are the calls of the source. No cut-off for these calls is given here.

Tests used:
[1] = Selectivity ratio of IC50 for actin-activated bovine heart muscle myosin 2 to IC50 for actin-activated rabbit skeletal muscle myosin 2
[2] = Inhibition of actin-activated rabbit skeletal muscle myosin 2 assessed as phosphate level incubated for 6 to 24 mins by spectrophotometric method; parameters: species or system Oryctolagus cuniculus
Summary of the method: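 Actin-activated ATPase run at 30 °C in assay buffer with 32 µM actin and 2 mM ATP. Phosphate production followed over time by absorbance in stopped-time format. IC50 from four-parameter logistic fit. N is the number of fully independent titrations.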

Mus musculus [3] = species: Mus musculus; assay: Inhibition of C57Bl6 mouse skeletal muscle myosin assessed as inhibition of phrenic nerve stimulation-induced contraction in mouse diaphragm at 100 uM relative to control
Summary of the method: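 Mouse phrenic nerve-hemidiaphragm preparation used ex vivo. Muscle contraction evoked by phrenic nerve stimulation, recorded with and without compound.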

Mus musculus [4] = species: Mus musculus; assay: Inhibition of C57Bl6 mouse […] assessed as reduction in action potential in mouse diaphragm at 100 uM
[5] = Half life in pH 7.4 PBS at 100 uM by UV-VIS spectroscopic method; format: physicochemical
[6] = Kinetic solubility in pH 7.4 PBS incubated for 1 hr; format: physicochemical; conditions: for Kinetic_solubility: buffer, pH 7.4, 1 h
[7] = Inhibition of actin-activated rabbit skeletal muscle myosin 2; parameters: species or system Oryctolagus cuniculus
[8] = Binding affinity to skeletal myosin S1 (unknown origin) assessed as fluorescence intensity in presence of ATP; parameters: species or system Homo sapiens
Summary of the method: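 Skeletal myosin S1 binding read by fluorescence of 2 µM blebbistatin probe (λex 440 nm, em 560 nm) in assay buffer with 1 mM ATP at 22-25 °C. Signal without S1 was subtracted and normalised to Fmax. Direct Kd came from S1 titration fit to a quadratic single-site equation. Competition used 1 µM S1 and 1 hr incubation with analog; IC50 from a four-parameter fit was converted to Ki. N = 1.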

HL-60 = assay: Cytotoxicity against human HL-60 cells assessed as reduction in cell viability incubated for 48 hrs by hemocytometer based trypan-blue exclusion assay; conditions: HL-60, 48 h
[9] = Competitive binding affinity to skeletal myosin S1 (unknown origin) assessed as reduction in Blebbistatin-induced fluorescence intensity incubated for 1 hr by fluorescence based assay; parameters: species or system Homo sapiens
[10] = Inhibition of rabbit skeletal muscle myosin 2 assessed as reduction in actin-sliding velocity incubated for 1 min by inverted microscopic analysis; parameters: species or system Oryctolagus cuniculus
Summary of the method: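 In vitro motility assay at 30 °C with skeletal myosin loaded at 100 µg mL-1 on a coverslip. Fluorescent actin filament sliding velocity recorded across compound concentrations. IC50 obtained by curve fit.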

SMILES | Ratio IC50 [1] | IC50 [2] [µM] | inhibition (Mus musculus [3]) [%] | inhibition (Mus musculus [4]) | further results
C/C(=N\CC(C)C)c1c(O)c2ccccc2oc1=O | < 0.34 | ≥ 100 | 22 | – | –
CC/C(=N\Cc1ccccc1)c1c(O)c2ccccc2oc1=O | – | ≥ 100 | – | – | –
CCCC/N=C(\C)c1c(O)c2ccccc2n(C)c1=O | – | ≥ 100 | – | – | –
CC(=N)c1c(O)c2ccccc2oc1=O | – | ≥ 100 | 73 | Active | –
C/C(=N\CCO)c1c(O)c2ccccc2[nH]c1=O | – | ≥ 100 | 94 | Active | –
CCCC/N=C(\C)c1c(O)c2ccccc2[nH]c1=O | – | ≥ 100 | 48 | – | –
C/C(=N\Cc1ccccc1C)c1c(O)c2ccccc2oc1=O | – | ≥ 100 | – | – | –
CCC/C(=N\Cc1ccccc1)c1c(O)c2ccccc2oc1=O | – | ≥ 100 | – | – | –
C/C(=N\C(C)C)c1c(O)c2ccccc2[nH]c1=O | – | ≥ 100 | 18 | – | –
C/N=C(\C)c1c(O)c2ccccc2oc1=O | – | ≥ 100 | 80 | Active | IC50 (HL-60): 408 µM
C/C(=N\Cc1ccccc1)c1c(O)c2cc([N+](=O)[O-])ccc2oc1=O | – | ≥ 100 | – | – | –
CCCCC/N=C(\C)c1c(O)c2ccccc2[nH]c1=O | – | ≥ 100 | 99 | Active | –
CCCCC/N=C(\C)c1c(O)c2cc([N+](=O)[O-])ccc2oc1=O | – | ≥ 100 | – | – | –
CCC(C)/N=C(\C)c1c(O)c2ccccc2oc1=O (configuration not stated) | – | ≥ 100 | 21 | – | –
C/C(=N\OCc1ccccc1)c1c(O)c2ccccc2oc1=O | – | ≥ 100 | – | – | –
C/C(=N\C(C)C)c1c(O)c2ccccc2oc1=O | – | ≥ 100 | 94 | Active | –
C/C(=N\Cc1ccccc1)c1c(O)c2ccccc2[nH]c1=O | – | ≥ 100 | 16 | – | –
CCC(C)/N=C(\C)c1c(O)c2ccccc2[nH]c1=O (configuration not stated) | – | ≥ 100 | 98 | Active | –
C/C(=N\CC1CCCCC1)c1c(O)c2ccccc2[nH]c1=O | – | ≥ 100 | 72 | Active | –
C/C(=N\CC(C)C)c1c(O)c2ccccc2[nH]c1=O | – | ≥ 100 | 71 | Active | –
CCC/N=C(\C)c1c(O)c2ccccc2[nH]c1=O | – | ≥ 100 | 41 | – | –

Now those with a lower IC50 [2], led by results:

Ratio IC50 [1] | IC50 [2] [µM] | inhibition (Mus musculus [3]) [%] | inhibition (Mus musculus [4]) | SMILES | further results
1 | 92 | 87 | Active | C/C(=N\CCO)c1c(O)c2ccccc2oc1=O | IC50 (HL-60): 590 µM
2.1 | 47 | – | – | CC/N=C(\C)c1c(O)c2ccccc2oc1=O | –
1.7 | 31 | – | – | CCC/N=C(\C)c1c(O)c2ccccc2oc1=O | –
1.2 | 31 | 72 | Active | C/C(=N\CCCO)c1c(O)c2ccccc2oc1=O | –
0.5 | 10 | – | – | C/C(=N\Cc1cccc(C)c1)c1c(O)c2ccccc2oc1=O | –
> 12 | 8.5 | 98 | inactive | C/C(=N\Cc1ccncc1)c1c(O)c2ccccc2oc1=O | half-life at 100 µM [5]: 84 h; solubility kinetic at 1 h ([6]; PBS, pH 7.4, read-out: Kinetic_solubility): > 400 µM
3.2 | 6.8 | 86 | Active | C/C(=N\Cc1ccccn1)c1c(O)c2ccccc2oc1=O | –
5.6 | 3 | – | – | C/C(=N\Cc1cccnc1)c1c(O)c2ccccc2oc1=O | –
2.8 | 2.1 | 96 | inactive | CCCC/N=C(\C)c1c(O)c2ccccc2oc1=O | IC50 [10]: 2.8 µM; Kinetic_solubility [6]: 607 µM
13.5 | 2 | – | – | C/C(=N\Nc1ccccc1)c1c(O)c2ccccc2oc1=O | –
3.3 | 2 | – | – | CCCCC/N=C(\C)c1c(O)c2ccccc2oc1=O | –
2.4 | 1.2 | – | – | CCCCCC/N=C(\C)c1c(O)c2ccccc2oc1=O | –
9.9 | 0.8 | – | – | C/C(=N\Cc1ccc(C)cc1)c1c(O)c2ccccc2oc1=O | –
9.1 | 0.8 | – | – | C/C(=N\Cc1ccccc1)c1c(O)c2ccccc2oc1=O | Kinetic_solubility [6]: 103 µM; IC50 [9]: 5.3 µM; Ki [9]: 0.8 µM; IC50 (HL-60): 801 µM
– | 0.5 | 99 | Active | Cc1ccc2c(c1)C(=O)[C@]1(O)CCN(c3ccccc3)C1=N2 | IC50 [7]: 0.01 µM; Kd [8]: 0.4 µM
